# ChEMBL document CHEMBL1649557 (Antimicrob Agents Chemother, 2009)
# Key:
# Staphylococcus aureus [1] = experiment: Antibacterial activity against methicillin-susceptible Staphylococcus aureus using 5x10^4 CFU/ml low inoculum assessed as bacterial growth inhibition at <= […] ug/ml; type: functional; parameters: scale not given: the % may be the effect or the level left
# Staphylococcus aureus [2] = experiment: Antibacterial activity against methicillin-susceptible Staphylococcus aureus using 5x10^4 CFU/ml low inoculum assessed as bacterial growth inhibition at 2 ug/ml; type: functional; parameters: scale not given: the % may be the effect or the level left
# Summary of the method: (§1)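 98 MSSA clinical isolates from skin/soft tissue infection, hospital-acquired pneumonia, endocarditis and haemodialysis bacteraemia; testers were blinded to clinical data. Broth microdilution in cation-adjusted Mueller-Hinton II broth per CLSI, with inocula of ~5×10^4, 5×10^5, 5×10^6 or 5×10^7 CFU/ml. Inocula were set by optical density and spot-checked by CFU counts. Plates were read at 24 h. Values are the percentage of strains inhibited at each concentration.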
# Staphylococcus aureus [3] = experiment: Antibacterial activity against methicillin-susceptible Staphylococcus aureus using 5x10^4 CFU/ml low inoculum assessed as bacterial growth inhibition at 4 ug/ml; type: functional; parameters: scale not given: the % may be the effect or the level left; summary of the method: as §1
# Staphylococcus aureus [4] = experiment: Antibacterial activity against methicillin-susceptible Staphylococcus aureus using 5x10^4 CFU/ml low inoculum assessed as bacterial growth inhibition at 8 ug/ml; type: functional; parameters: scale not given: the % may be the effect or the level left; summary of the method: as §1
# Staphylococcus aureus [5] = experiment: Antibacterial activity against methicillin-susceptible Staphylococcus aureus using 5x10^4 CFU/ml low inoculum assessed as bacterial growth inhibition at 16 ug/ml; type: functional; parameters: scale not given: the % may be the effect or the level left; summary of the method: as §1
# Staphylococcus aureus [6] = experiment: Antibacterial activity against methicillin-susceptible Staphylococcus aureus using 5x10^4 CFU/ml low inoculum assessed as bacterial growth inhibition at 32 ug/ml; type: functional; parameters: scale not given: the % may be the effect or the level left; summary of the method: as §1
# Staphylococcus aureus [7] = experiment: Antibacterial activity against methicillin-susceptible Staphylococcus aureus using 5x10^4 CFU/ml low inoculum assessed as bacterial growth inhibition at 64 ug/ml; type: functional; parameters: scale not given: the % may be the effect or the level left; summary of the method: as §1
# Staphylococcus aureus [8] = experiment: Antibacterial activity against methicillin-susceptible Staphylococcus aureus using 5x10^4 CFU/ml low inoculum assessed as bacterial growth inhibition at >= 128 ug/ml; type: functional; parameters: scale not given: the % may be the effect or the level left; summary of the method: as §1
# Staphylococcus aureus [9] = experiment: Antibacterial activity against methicillin-susceptible Staphylococcus aureus using 5x10^5 CFU/ml standard inoculum assessed as bacterial growth inhibition at <= […] ug/ml; type: functional; parameters: scale not given: the % may be the effect or the level left
# Staphylococcus aureus [10] = experiment: Antibacterial activity against methicillin-susceptible Staphylococcus aureus using 5x10^5 CFU/ml standard inoculum assessed as bacterial growth inhibition at 2 ug/ml; type: functional; parameters: scale not given: the % may be the effect or the level left; summary of the method: as §1
# Staphylococcus aureus [11] = experiment: Antibacterial activity against methicillin-susceptible Staphylococcus aureus using 5x10^5 CFU/ml standard inoculum assessed as bacterial growth inhibition at 4 ug/ml; type: functional; parameters: scale not given: the % may be the effect or the level left; summary of the method: as §1
# Staphylococcus aureus [12] = experiment: Antibacterial activity against methicillin-susceptible Staphylococcus aureus using 5x10^5 CFU/ml standard inoculum assessed as bacterial growth inhibition at 8 ug/ml; type: functional; parameters: scale not given: the % may be the effect or the level left; summary of the method: as §1
# Staphylococcus aureus [13] = experiment: Antibacterial activity against methicillin-susceptible Staphylococcus aureus using 5x10^5 CFU/ml standard inoculum assessed as bacterial growth inhibition at 16 ug/ml; type: functional; parameters: scale not given: the % may be the effect or the level left; summary of the method: as §1
# Staphylococcus aureus [14] = experiment: Antibacterial activity against methicillin-susceptible Staphylococcus aureus using 5x10^5 CFU/ml standard inoculum assessed as bacterial growth inhibition at 32 ug/ml; type: functional; parameters: scale not given: the % may be the effect or the level left; summary of the method: as §1
# Staphylococcus aureus [15] = experiment: Antibacterial activity against methicillin-susceptible Staphylococcus aureus using 5x10^5 CFU/ml standard inoculum assessed as bacterial growth inhibition at 64 ug/ml; type: functional; parameters: scale not given: the % may be the effect or the level left; summary of the method: as §1
# Staphylococcus aureus [16] = experiment: Antibacterial activity against methicillin-susceptible Staphylococcus aureus using 5x10^5 CFU/ml standard inoculum assessed as bacterial growth inhibition at >= 128 ug/ml; type: functional; parameters: scale not given: the % may be the effect or the level left; summary of the method: as §1
# Staphylococcus aureus [17] = experiment: Antibacterial activity against methicillin-susceptible Staphylococcus aureus using 5x10^6 CFU/ml intermediate inoculum assessed as bacterial growth inhibition at <= […] ug/ml; type: functional; parameters: scale not given: the % may be the effect or the level left
# Staphylococcus aureus [18] = experiment: Antibacterial activity against methicillin-susceptible Staphylococcus aureus using 5x10^6 CFU/ml intermediate inoculum assessed as bacterial growth inhibition at 2 ug/ml; type: functional; parameters: scale not given: the % may be the effect or the level left; summary of the method: as §1
# Staphylococcus aureus [19] = experiment: Antibacterial activity against methicillin-susceptible Staphylococcus aureus using 5x10^6 CFU/ml intermediate inoculum assessed as bacterial growth inhibition at 4 ug/ml; type: functional; parameters: scale not given: the % may be the effect or the level left; summary of the method: as §1
# Staphylococcus aureus [20] = experiment: Antibacterial activity against methicillin-susceptible Staphylococcus aureus using 5x10^6 CFU/ml intermediate inoculum assessed as bacterial growth inhibition at 8 ug/ml; type: functional; parameters: scale not given: the % may be the effect or the level left; summary of the method: as §1
# Staphylococcus aureus [21] = experiment: Antibacterial activity against methicillin-susceptible Staphylococcus aureus using 5x10^6 CFU/ml intermediate inoculum assessed as bacterial growth inhibition at 16 ug/ml; type: functional; parameters: scale not given: the % may be the effect or the level left; summary of the method: as §1
# Staphylococcus aureus [22] = experiment: Antibacterial activity against methicillin-susceptible Staphylococcus aureus using 5x10^6 CFU/ml intermediate inoculum assessed as bacterial growth inhibition at 32 ug/ml; type: functional; parameters: scale not given: the % may be the effect or the level left; summary of the method: as §1
# Staphylococcus aureus [23] = experiment: Antibacterial activity against methicillin-susceptible Staphylococcus aureus using 5x10^6 CFU/ml intermediate inoculum assessed as bacterial growth inhibition at 64 ug/ml; type: functional; parameters: scale not given: the % may be the effect or the level left; summary of the method: as §1
# Staphylococcus aureus [24] = experiment: Antibacterial activity against methicillin-susceptible Staphylococcus aureus using 5x10^6 CFU/ml intermediate inoculum assessed as bacterial growth inhibition at >= 128 ug/ml; type: functional; parameters: scale not given: the % may be the effect or the level left; summary of the method: as §1
# Staphylococcus aureus [25] = experiment: Antibacterial activity against methicillin-susceptible Staphylococcus aureus using 5x10^7 CFU/ml high inoculum assessed as bacterial growth inhibition at <= […] ug/ml; type: functional; parameters: scale not given: the % may be the effect or the level left
# Staphylococcus aureus [26] = experiment: Antibacterial activity against methicillin-susceptible Staphylococcus aureus using 5x10^7 CFU/ml high inoculum assessed as bacterial growth inhibition at 2 ug/ml; type: functional; parameters: scale not given: the % may be the effect or the level left; summary of the method: as §1
# Staphylococcus aureus [27] = experiment: Antibacterial activity against methicillin-susceptible Staphylococcus aureus using 5x10^7 CFU/ml high inoculum assessed as bacterial growth inhibition at 4 ug/ml; type: functional; parameters: scale not given: the % may be the effect or the level left; summary of the method: as §1
# Staphylococcus aureus [28] = experiment: Antibacterial activity against methicillin-susceptible Staphylococcus aureus using 5x10^7 CFU/ml high inoculum assessed as bacterial growth inhibition at 8 ug/ml; type: functional; parameters: scale not given: the % may be the effect or the level left; summary of the method: as §1
# Staphylococcus aureus [29] = experiment: Antibacterial activity against methicillin-susceptible Staphylococcus aureus using 5x10^7 CFU/ml high inoculum assessed as bacterial growth inhibition at 16 ug/ml; type: functional; parameters: scale not given: the % may be the effect or the level left; summary of the method: as §1
# Staphylococcus aureus [30] = experiment: Antibacterial activity against methicillin-susceptible Staphylococcus aureus using 5x10^7 CFU/ml high inoculum assessed as bacterial growth inhibition at 32 ug/ml; type: functional; parameters: scale not given: the % may be the effect or the level left; summary of the method: as §1
# Staphylococcus aureus [31] = experiment: Antibacterial activity against methicillin-susceptible Staphylococcus aureus using 5x10^7 CFU/ml high inoculum assessed as bacterial growth inhibition at 64 ug/ml; type: functional; parameters: scale not given: the % may be the effect or the level left; summary of the method: as §1
# Staphylococcus aureus [32] = experiment: Antibacterial activity against methicillin-susceptible Staphylococcus aureus using 5x10^7 CFU/ml high inoculum assessed as bacterial growth inhibition at >= 128 ug/ml; type: functional; parameters: scale not given: the % may be the effect or the level left; summary of the method: as §1
# [33] = Drug level in human serum at 1 g, iv after 4 hrs; type: ADME, organism-based; conditions: read-out: Drug uptake
# [34] = Drug level in bone of methicillin-susceptible Staphylococcus aureus infected human after 60 mins; type: ADME, tissue-based, Bone element; conditions: read-out: Drug uptake
# Staphylococcus aureus [35] = experiment: Antibacterial activity against methicillin-susceptible and beta-lactamase-producing Staphylococcus aureus Type A TX01117 using 5x10^5 CFU/ml standard inoculum after 24 hrs by CLSI broth microdilution method; type: functional; conditions: Type A TX01117, 24 h
# Staphylococcus aureus [36] = experiment: Antibacterial activity against methicillin-susceptible and beta-lactamase-producing Staphylococcus aureus Type A TX01117 using 5x10^7 CFU/ml high inoculum after 24 hrs by CLSI broth microdilution method; type: functional; conditions: Type A TX01117, 24 h
# Staphylococcus aureus [37] = experiment: Antibacterial activity against methicillin-susceptible and beta-lactamase-producing Staphylococcus aureus Type B using 5x10^5 CFU/ml standard inoculum after 24 hrs by CLSI broth microdilution method; type: functional
# Staphylococcus aureus [38] = experiment: Antibacterial activity against methicillin-susceptible and beta-lactamase-producing Staphylococcus aureus Type B using 5x10^7 CFU/ml high inoculum after 24 hrs by CLSI broth microdilution method; type: functional
# Staphylococcus aureus [39] = experiment: Antibacterial activity against methicillin-susceptible and beta-lactamase-producing Staphylococcus aureus Type C using 5x10^5 CFU/ml standard inoculum after 24 hrs by CLSI broth microdilution method; type: functional
# Staphylococcus aureus [40] = experiment: Antibacterial activity against methicillin-susceptible and beta-lactamase-producing Staphylococcus aureus Type C using 5x10^7 CFU/ml high inoculum after 24 hrs by CLSI broth microdilution method; type: functional
# Staphylococcus aureus [41] = experiment: Antibacterial activity against methicillin-susceptible and beta-lactamase-negative Staphylococcus aureus ATCC 25923 using 5x10^5 CFU/ml standard inoculum after 24 hrs by CLSI broth microdilution method; type: functional; conditions: ATCC 25923, 24 h
# Staphylococcus aureus [42] = experiment: Antibacterial activity against methicillin-susceptible and beta-lactamase-negative Staphylococcus aureus ATCC 25923 using 5x10^7 CFU/ml high inoculum after 24 hrs by CLSI broth microdilution method; type: functional; conditions: ATCC 25923, 24 h
# Staphylococcus aureus [43] = experiment: Antibacterial activity against methicillin-susceptible and beta-lactamase-negative Staphylococcus aureus using 5x10^5 CFU/ml standard inoculum after 24 hrs by CLSI broth microdilution method
smiles,measurement,setting,value
Cc1nnc(SCC2=C(C(=O)O)N3C(=O)[C@@H](NC(=O)Cn4cnnn4)[C@H]3SC2)s1 [CEFAZOLIN],Activity,Staphylococcus aureus [1],100%
same,Activity,Staphylococcus aureus [2],0%
same,Activity,Staphylococcus aureus [3],0%
same,Activity,Staphylococcus aureus [4],0%
same,Activity,Staphylococcus aureus [5],0%
same,Activity,Staphylococcus aureus [6],0%
same,Activity,Staphylococcus aureus [7],0%
same,Activity,Staphylococcus aureus [8],0%
same,Activity,Staphylococcus aureus [9],89%
same,Activity,Staphylococcus aureus [10],5%
same,Activity,Staphylococcus aureus [11],6%
same,Activity,Staphylococcus aureus [12],0%
same,Activity,Staphylococcus aureus [13],0%
same,Activity,Staphylococcus aureus [14],0%
same,Activity,Staphylococcus aureus [15],0%
same,Activity,Staphylococcus aureus [16],0%
same,Activity,Staphylococcus aureus [17],33%
same,Activity,Staphylococcus aureus [18],50%
same,Activity,Staphylococcus aureus [19],8%
same,Activity,Staphylococcus aureus [20],2%
same,Activity,Staphylococcus aureus [21],2%
same,Activity,Staphylococcus aureus [22],1%
same,Activity,Staphylococcus aureus [23],3%
same,Activity,Staphylococcus aureus [24],0%
same,Activity,Staphylococcus aureus [25],23%
same,Activity,Staphylococcus aureus [26],12%
same,Activity,Staphylococcus aureus [27],20%
same,Activity,Staphylococcus aureus [28],24%
same,Activity,Staphylococcus aureus [29],5%
same,Activity,Staphylococcus aureus [30],9%
same,Activity,Staphylococcus aureus [31],3%
same,Activity,Staphylococcus aureus [32],2%
same,concentration at 4 h,[33],17000 ng/mL
same,concentration at 1 h,[34],6900 ng/mL
Cn1nnnc1SCC1=C(C(=O)O)N2C(=O)[C@@H](NC(=O)[C@H](O)c3ccccc3)[C@H]2SC1 [CEFAMANDOLE],MIC,Staphylococcus aureus [35],0.5 µg/mL
same,MIC50,Staphylococcus aureus [35],1 µg/mL
same,MIC90,Staphylococcus aureus [35],2 µg/mL
same,MIC,Staphylococcus aureus [36],8 µg/mL
same,MIC50,Staphylococcus aureus [36],4 µg/mL
same,MIC90,Staphylococcus aureus [36],32 µg/mL
same,MIC,Staphylococcus aureus [37],1.3 µg/mL
same,MIC50,Staphylococcus aureus [37],1 µg/mL
same,MIC90,Staphylococcus aureus [37],4 µg/mL
same,MIC,Staphylococcus aureus [38],13.6 µg/mL
same,MIC50,Staphylococcus aureus [38],8 µg/mL
same,MIC90,Staphylococcus aureus [38],64 µg/mL
same,MIC50,Staphylococcus aureus [39],2 µg/mL
same,MIC90,Staphylococcus aureus [39],4 µg/mL
same,MIC,Staphylococcus aureus [40],32 µg/mL
same,MIC50,Staphylococcus aureus [40],16 µg/mL
same,MIC90,Staphylococcus aureus [40],32 µg/mL
same,MIC,Staphylococcus aureus [41],0.6 µg/mL
same,MIC90,Staphylococcus aureus [41],1 µg/mL
same,MIC,Staphylococcus aureus [42],0.4 µg/mL
same,MIC50,Staphylococcus aureus [42],1 µg/mL
same,MIC90,Staphylococcus aureus [42],1 µg/mL
same,MIC50,Staphylococcus aureus [43],1 µg/mL
